Laboratory results: ChEMBL document CHEMBL1629456, “ApoA-I mimetic peptides promote pre-β HDL formation in vivo causing remodeling of HDL and triglyceride accumulation at higher dose” (Bioorg Med Chem, 2010)
Activity calls are given as the source filed them. The calls are words filed in the database; no cut-off is given here. *1 amine or outer side, *2 acyl side, *3 side chain or, on linkers, in order; H or OH if unused. Where a SMILES comes first, the peptide text is derived from it. [ ]: non-standard residue; d: D form. dGly(6-heptenyl) = C=CCCCCC[C@@H](N)C(=O)O; Ala(5-hexenyl) = C=CCCCCC[C@H](N)C(=O)O; Gly(octyl) = CCCCCCCC[C@H](N)C(=O)O; X1 = CCCCCCC[C@H](N[*:1])C(=O)[*:2]

Legend:
[1] = test system: Mus musculus; test: Effect on triglyceride level in C57/BL6 mouse at 20 mg/kg, sc after 1 hr; type: functional, organism-based; parameters: dose 20 mg/kg; details: C57Bl/6
Summary of the method: (§1)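 Male C57Bl/6 mice (≥12 weeks, chow-fed) given peptide subcutaneously in 50 mM mannitol/PBS vehicle. Serum was collected by cardiac puncture at 1 or 3 h, clotted 1 h at room temperature and spun at 10,000g. Serum triglyceride was measured by enzymatic colorimetric assay, with 3–5 animals per dose and time point.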

[2] = test system: Mus musculus; test: Effect on triglyceride level in C57/BL6 mouse at 20 mg/kg, sc after 3 hrs; type: functional, organism-based; parameters: dose 20 mg/kg; details: C57Bl/6; summary of the method: as §1
[3] = test system: Mus musculus; test: Effect on triglyceride level in C57/BL6 mouse at 60 mg/kg, sc after 1 hr; type: functional, organism-based; parameters: dose 60 mg/kg; details: C57Bl/6; summary of the method: as §1
[4] = Plasma concentration in C57/BL6 mouse at 60 mg/kg, sc after 3 hrs; type: ADME, organism-based, C57Bl/6; parameters: dose 60 mg/kg, route subcutaneous
Summary of the method: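 Male C57Bl/6 mice were dosed subcutaneously with peptide in 50 mM mannitol/PBS. Serum was taken by cardiac puncture, and peptide was measured by LC–MS/MS after acetonitrile protein precipitation.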

[5] = target: Lipoprotein lipase (Bos taurus) (UniProt P11151); test: Inhibition of Lipoprotein lipase in vitro
[6] = test system: Plasma; test: Induction of pre-beta HDL formation in human plasma after 2 hrs by ELISA; type: functional, cell-free
Summary of the method: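 Increasing peptide concentrations were incubated with normal human plasma at 37 °C for 2 h. Pre-β HDL was quantified by a commercial human pre-β HDL ELISA.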

[7] = target: Phospholipid-transporting ATPase ABCA1 (Mus musculus, UniProt P41233); test: Induction of ABCA1-mediated [3H]cholesterol efflux in mouse RAW 264.7 macrophages after 24 hrs
Sequence of Phospholipid-transporting ATPase ABCA1 (P41233 whole entry): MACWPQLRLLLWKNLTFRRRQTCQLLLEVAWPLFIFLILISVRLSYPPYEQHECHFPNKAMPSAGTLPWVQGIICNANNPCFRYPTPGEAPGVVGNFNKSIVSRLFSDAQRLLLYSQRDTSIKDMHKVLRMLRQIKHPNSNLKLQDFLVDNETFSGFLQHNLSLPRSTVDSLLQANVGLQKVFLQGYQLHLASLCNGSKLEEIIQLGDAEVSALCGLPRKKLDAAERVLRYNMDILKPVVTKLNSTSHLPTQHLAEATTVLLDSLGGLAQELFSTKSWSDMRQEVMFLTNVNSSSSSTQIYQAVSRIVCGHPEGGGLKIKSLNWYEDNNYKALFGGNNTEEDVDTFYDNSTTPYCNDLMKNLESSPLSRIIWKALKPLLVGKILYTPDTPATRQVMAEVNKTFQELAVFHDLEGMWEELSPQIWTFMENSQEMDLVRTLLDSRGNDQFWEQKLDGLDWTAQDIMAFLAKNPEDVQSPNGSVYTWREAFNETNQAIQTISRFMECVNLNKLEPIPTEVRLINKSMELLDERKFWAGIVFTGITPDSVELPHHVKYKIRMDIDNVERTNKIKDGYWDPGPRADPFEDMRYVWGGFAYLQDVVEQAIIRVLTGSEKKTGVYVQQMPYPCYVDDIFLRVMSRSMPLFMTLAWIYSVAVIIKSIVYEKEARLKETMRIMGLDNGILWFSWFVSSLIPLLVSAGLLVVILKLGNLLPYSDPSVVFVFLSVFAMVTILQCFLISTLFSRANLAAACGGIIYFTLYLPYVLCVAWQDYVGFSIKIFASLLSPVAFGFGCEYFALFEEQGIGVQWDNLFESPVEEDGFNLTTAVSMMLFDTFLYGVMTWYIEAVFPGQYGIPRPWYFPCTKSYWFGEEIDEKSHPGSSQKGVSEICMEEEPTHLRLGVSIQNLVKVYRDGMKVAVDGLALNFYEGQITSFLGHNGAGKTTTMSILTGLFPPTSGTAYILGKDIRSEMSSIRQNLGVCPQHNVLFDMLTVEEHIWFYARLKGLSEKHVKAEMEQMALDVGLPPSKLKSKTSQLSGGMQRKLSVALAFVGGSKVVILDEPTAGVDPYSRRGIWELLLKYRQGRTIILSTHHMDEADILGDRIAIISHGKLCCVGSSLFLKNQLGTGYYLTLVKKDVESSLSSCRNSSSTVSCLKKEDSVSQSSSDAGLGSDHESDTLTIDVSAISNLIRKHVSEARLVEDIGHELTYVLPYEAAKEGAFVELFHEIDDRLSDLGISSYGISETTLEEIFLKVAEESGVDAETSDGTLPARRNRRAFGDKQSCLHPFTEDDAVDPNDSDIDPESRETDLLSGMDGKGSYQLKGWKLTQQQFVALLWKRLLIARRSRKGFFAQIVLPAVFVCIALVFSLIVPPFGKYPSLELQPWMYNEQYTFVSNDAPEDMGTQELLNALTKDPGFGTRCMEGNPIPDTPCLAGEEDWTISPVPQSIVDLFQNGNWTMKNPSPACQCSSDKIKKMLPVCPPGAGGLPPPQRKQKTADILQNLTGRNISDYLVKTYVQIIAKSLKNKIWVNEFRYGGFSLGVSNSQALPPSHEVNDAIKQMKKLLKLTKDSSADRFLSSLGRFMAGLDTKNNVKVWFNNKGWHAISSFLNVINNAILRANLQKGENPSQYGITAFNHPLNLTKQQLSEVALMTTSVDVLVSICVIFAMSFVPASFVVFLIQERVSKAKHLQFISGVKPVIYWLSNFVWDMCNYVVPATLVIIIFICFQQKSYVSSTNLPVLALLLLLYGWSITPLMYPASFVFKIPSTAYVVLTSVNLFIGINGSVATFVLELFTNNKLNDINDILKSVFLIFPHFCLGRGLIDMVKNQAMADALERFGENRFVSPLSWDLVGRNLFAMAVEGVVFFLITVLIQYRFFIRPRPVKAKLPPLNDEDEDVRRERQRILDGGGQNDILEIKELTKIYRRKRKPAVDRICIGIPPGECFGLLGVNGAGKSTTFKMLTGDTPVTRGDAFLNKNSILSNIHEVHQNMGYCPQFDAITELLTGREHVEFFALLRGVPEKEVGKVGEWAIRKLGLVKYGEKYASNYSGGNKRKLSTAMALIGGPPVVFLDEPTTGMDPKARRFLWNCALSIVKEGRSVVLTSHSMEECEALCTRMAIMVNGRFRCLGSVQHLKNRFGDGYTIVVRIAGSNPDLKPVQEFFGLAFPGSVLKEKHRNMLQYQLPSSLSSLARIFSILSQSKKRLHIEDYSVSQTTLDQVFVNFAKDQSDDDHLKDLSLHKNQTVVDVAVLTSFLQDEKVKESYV

Row | concentration at 3 h [4] | IC50 [5] | EC50 [7] | SMILES | Activity [1] | Activity [2] | Activity [3] | Activity [6]
1 | 137 µM | 44 µM | – | CCCCCCC[C@H](NC(=O)[C@H](CCC(=O)O)NC(=O)[C@H](CC(N)=O)NC(=O)[C@H](CC(C)C)NC(=O)[C@H](CCCCN)NC(=O)[C@H](CCC(=O)O)NC(=O)[C@H](CCCNC(=N)N)NC(=O)[C@H](CCCCCCC)NC(=O)[C@H](CCC(=O)O)NC(=O)[C@H](CC(=O)O)NC(=O)[C@H](CC(C)C)NC(=O)[C@@H](NC(=O)[C@@H]1CCCN1C(C)=O)C(C)C)C(=O)N[C@@H](CC(C)C)C(=O)N[C@@H](CCC(=O)O)C(=O)N[C@@H](C)C(=O)N[C@@H](CC(C)C)C(=O)N[C@@H](CCCCN)C(=O)N[C@@H](CCC(N)=O)C(=O)N[C@@H](CCCCN)C(=O)N[C@@H](CC(C)C)C(=O)N[C@@H](CCCCN)C(N)=O (Ac-PVLDE[X1]REKLNE[X1]LEALKQKLK-NH2) | inactive | inactive | inactive | –
2 | 49 µM | 40 µM | 1 µM | C=CCCCCC[C@H](NC(=O)[C@H](CCC(N)=O)NC(=O)[C@H](CCCCN)NC(=O)[C@H](CC(C)C)NC(=O)[C@H](C)NC(=O)[C@H](CCC(=O)O)NC(=O)[C@H](CC(C)C)NC(=O)[C@H](CCCCCC=C)NC(=O)[C@H](CCC(=O)O)NC(=O)[C@H](CC(N)=O)NC(=O)[C@H](CC(C)C)NC(=O)[C@H](CCCCN)NC(=O)[C@H](CCC(=O)O)NC(=O)[C@H](CCCNC(=N)N)NC(=O)[C@@H](CCCCCC=C)NC(=O)[C@H](CCC(=O)O)NC(=O)[C@H](CC(=O)O)NC(=O)[C@H](CC(C)C)NC(=O)[C@@H](NC(=O)[C@@H]1CCCN1C(C)=O)C(C)C)C(=O)N[C@@H](CC(C)C)C(=O)N[C@@H](CCCCN)C(N)=O (Ac-PVLDE[dGly(6-heptenyl)]REKLNE[Ala(5-hexenyl)]LEALKQ[Ala(5-hexenyl)]LK-NH2) | inactive | inactive | inactive | Dose-dependent effect
3 | 55 µM | 21 µM | 0.9 µM | C=CCCCCC[C@H](NC(=O)[C@H](CCC(=O)O)NC(=O)[C@H](CC(N)=O)NC(=O)[C@H](CC(C)C)NC(=O)[C@H](CCCCN)NC(=O)[C@H](CCC(=O)O)NC(=O)[C@H](CCCNC(=N)N)NC(=O)[C@@H](CCCCCC=C)NC(=O)[C@H](CCC(=O)O)NC(=O)[C@H](CC(=O)O)NC(=O)[C@H](CC(C)C)NC(=O)[C@H](CCCCCC=C)NC(=O)[C@@H]1CCCN1C(C)=O)C(=O)N[C@@H](CC(C)C)C(=O)N[C@@H](CCC(=O)O)C(=O)N[C@@H](C)C(=O)N[C@@H](CC(C)C)C(=O)N[C@@H](CCCCN)C(=O)N[C@@H](CCC(N)=O)C(=O)N[C@@H](CCCCN)C(=O)N[C@@H](CC(C)C)C(=O)N[C@@H](CCCCN)C(N)=O (Ac-P[Ala(5-hexenyl)]LDE[dGly(6-heptenyl)]REKLNE[Ala(5-hexenyl)]LEALKQKLK-NH2) | inactive | inactive | inactive | –
4 | – | 88 µM | – | CCCCCCCC[C@H](NC(=O)[C@H](CCC(=O)O)NC(=O)[C@H](CC(N)=O)NC(=O)[C@H](CC(C)C)NC(=O)[C@H](CCCCN)NC(=O)[C@H](CCC(=O)O)NC(=O)[C@H](CCCNC(=N)N)NC(=O)[C@H](Cc1ccccc1)NC(=O)[C@H](CCC(=O)O)NC(=O)[C@H](CC(=O)O)NC(=O)[C@H](CC(C)C)NC(=O)[C@@H](NC(=O)[C@@H]1CCCN1C(C)=O)C(C)C)C(=O)N[C@@H](CC(C)C)C(=O)N[C@@H](CCC(=O)O)C(=O)N[C@@H](C)C(=O)N[C@@H](CC(C)C)C(=O)N[C@@H](CCCCN)C(=O)N[C@@H](CCC(N)=O)C(=O)N[C@@H](CCCCN)C(=O)N[C@@H](CC(C)C)C(=O)N[C@@H](CCCCN)C(N)=O (Ac-PVLDEFREKLNE[Gly(octyl)]LEALKQKLK-NH2) | inactive | inactive | inactive | Dose-dependent effect
